Screening results from PubChem.
PKD1 inh: inhibitors of human PKD1 kinase. inhibition, % (no concentration beside the values). hit rate 0.056% among 200,000. AID 797. PKD1 kinase fluorescence polarization assay; in the data active means inhibition above about 50%
DTT redox prof: compounds producing H2O2 with reducing agent – biochemical, NIH compound library profiling, artefact control for MLSCN library redox annotation, primary screen; DTT-dependent redox cycling H2O2, phenol red/HRP absorbance; 100% = 100 µM peroxide control, 0% = buffer; activation, % at 10 µM; hit rate 0.03% among 200,000; AID 878;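 active means activation of at least 50% relative to the plate's high and low controls in the primary single-dose screen; inactive means activation below 50%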;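 further: compound incubated with DTT at 0.8 mM final as the reducing agent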
p97 inhibitor: inhibitors of human p97 ATPase; P55072; recombinant p97 ATPase, Kinase-Glo ATP luminescence, 3 h; inhibition, % at 8 µM; hit rate 0.42% among 220,000; in the data active means inhibition above about 15%;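 further: 0% = DMSO vehicle and 100% = wells lacking enzyme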
KCC2 mod: modulates chloride dependent transport by human KCC2 | Q9H2X9 | KCC2 cells, thallium flux FluoZin-2 fluorescence | B-score of Tl+ flux slope (higher = more flux/activation; lower = inhibition) at 10 µM | hit rate 2.2% among 190,000 | AID 1456;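 active means thallium flux slope and its plate-corrected score both differing from the plate sample mean at a set confidence after two filtering rounds, in either direction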;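 further: slope of fluorescence scaled to starting intensity during 10 to 20 s after thallium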
Target sequence (Q9H2X9 whole entry, looked up): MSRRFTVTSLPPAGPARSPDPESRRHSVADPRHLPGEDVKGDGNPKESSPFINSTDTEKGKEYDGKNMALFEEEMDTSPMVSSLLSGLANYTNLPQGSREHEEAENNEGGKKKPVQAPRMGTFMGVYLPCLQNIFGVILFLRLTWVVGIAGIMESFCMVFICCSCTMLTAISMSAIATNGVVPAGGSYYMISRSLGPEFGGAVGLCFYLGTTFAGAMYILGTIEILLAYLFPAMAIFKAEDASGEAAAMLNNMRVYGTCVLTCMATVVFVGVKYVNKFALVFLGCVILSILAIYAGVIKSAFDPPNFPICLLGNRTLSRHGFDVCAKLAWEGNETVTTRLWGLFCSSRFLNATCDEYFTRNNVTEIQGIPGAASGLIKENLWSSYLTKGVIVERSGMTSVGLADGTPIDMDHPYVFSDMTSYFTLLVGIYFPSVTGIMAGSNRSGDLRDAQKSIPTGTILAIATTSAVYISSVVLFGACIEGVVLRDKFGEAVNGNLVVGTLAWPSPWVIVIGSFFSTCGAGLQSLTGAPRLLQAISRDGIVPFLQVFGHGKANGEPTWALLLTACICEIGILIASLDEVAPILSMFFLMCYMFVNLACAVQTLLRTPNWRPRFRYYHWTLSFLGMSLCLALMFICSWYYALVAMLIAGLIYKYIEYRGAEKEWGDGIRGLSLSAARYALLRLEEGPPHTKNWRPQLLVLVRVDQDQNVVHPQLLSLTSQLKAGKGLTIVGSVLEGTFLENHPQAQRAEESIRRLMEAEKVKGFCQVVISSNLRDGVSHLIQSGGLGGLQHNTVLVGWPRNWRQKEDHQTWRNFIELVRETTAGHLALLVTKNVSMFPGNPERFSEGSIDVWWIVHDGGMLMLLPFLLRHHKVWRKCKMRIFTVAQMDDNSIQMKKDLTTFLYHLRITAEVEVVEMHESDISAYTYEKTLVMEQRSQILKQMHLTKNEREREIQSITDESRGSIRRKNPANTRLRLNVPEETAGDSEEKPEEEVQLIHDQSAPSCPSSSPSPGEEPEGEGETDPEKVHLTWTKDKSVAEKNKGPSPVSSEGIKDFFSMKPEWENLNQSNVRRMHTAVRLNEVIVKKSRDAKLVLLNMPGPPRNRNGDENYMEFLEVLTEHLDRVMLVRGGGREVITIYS
ROMK mod: human ROMK K+ channel modulation, primary screen. Tet-inducible ROMK, thallium flux fluorescence; actives lie on both sides. B-score at 10 µM. hit rate 2% among 130,000. AID 1918;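 active means signal ratio slope over the read window, or its plate-corrected B-score, at least 3 SD from the plate mean, either direction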;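 further: B-score of the F/F0 ratio slope over 7 to 12 s after thallium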
MDM2 E3 inh: blocks human Mdm2 ubiquitin ligase activity; Q00987; cell-based MDM2 ubiquitination luciferase reporter, 2 h; 0 = plate control, 100 = twice control, blank-subtracted; signal enhancement, % at 5 µM; hit rate 0.11% among 210,000;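 active means signal enhancement of 30% or more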;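 further: luminescence tracks abundance of the self-degrading MDM2-luciferase fusion protein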
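Material: stable MDM2–luciferase fusion reporter cells / Quantity: 2000 cells/well / Dosing: single 5 µM compound dose, 0.2% final DMSO / Buffer or medium: DMEM / Schedule: 4 h cell settling then 2 h compound exposure, 37 °C / Detection: luminescence with SteadyLite reagent, 15 min at room temperature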
The depositor's hits bear a star; i = inactive; . = not tested or not shown. The list is not random: actives were taken first. Their share in the collection is about 3.4%.

SMILES	PKD1 inh	DTT redox prof	p97 inhibitor	KCC2 mod	ROMK mod	MDM2 E3 inh
COCCn1c(SCC(=O)Nc2cc(C)on2)nnc1-c1ccco1	-4.2	-0.1	1.4	.	0.631	-9.2
O=C(NC(=S)Nc1nc2c(s1)CCCC2)c1ccccc1	0.8	-0.7	-2.1	11.4*	.	-4.3
COc1cc(C2C(C#N)=C(N)OC3=C2C(=O)CCC3)ccc1OC(=O)N1CCOCC1 (centres undefined)	-6.4	0.6	2.4	0.963	.	-1.6
O=C1CC(N2CCN(c3ccccc3F)CC2)C(=O)N1c1ccc(F)cc1 (centres undefined)	3.0	0.1	0.9	1.41	0.54	.
CCc1ccc2[nH]c(=O)c(C(c3nnnn3CC3CCCO3)N3CCN4CCCC4C3)cc2c1 (centres undefined)	-11.8	1.0	12.5	.	-2.35*	3.9
COc1ccccc1/C=C/C(=O)NNC(=O)c1cccs1	-3.1	0.2	1.8	0.0708	0.115	-3.6
Fc1ccc2nc(Nc3nc4c(F)cc(F)cc4s3)sc2c1	-6.7	0.2	7.9	17.5*	.	-9.9
CC1=C(C#N)C(=O)N(C2CCS(=O)(=O)C2)C(=O)/C1=C\c1ccco1 (centres undefined)	.	.	34.2*	0.989	-2.91*	-14.5
CCN(CCNCC(O)COCc1ccc(Cl)cc1)c1cccc(C)c1 (centres undefined)	-1.3	0.0	0.7	1.05	.	2.5
CCOC(=O)Cc1csc(NC(=S)NC(=O)c2ccccc2C)n1	-12.0	2.3	2.5	29*	.	-7.2
O=C(NCCC1=CCCCC1)c1ccc(Cl)cc1	-2.2	-0.8	-3.0	.	-0.0347	-29.9
O=C1c2sc3nc4c(c(=O)n3c2C(=O)N1c1ccccc1)CCC4	-5.7	2.2	13.9	-0.463	1.4	-4.8
COc1ccc(NC(=S)NNC(=O)c2ccc(S(=O)(=O)N3CCOCC3)cc2)cc1	-0.8	0.1	5.9	2.38	-2.48	-5.5
COC(=O)N/N=C/c1cn(CC(C)COc2ccccc2)c2ccccc12 (centres undefined)	0.3	-0.5	-6.3	-0.201	.	-17.7
COc1ccc(NC(=S)NC(=O)c2ccccc2Cl)cc1	3.7	0.0	0.7	20.6*	5.35*	-2.9
S=c1[nH]c2cc(Cl)ccc2s1	-2.0	3.1	8.2	23.6*	.	-6.0
Fc1ccc2nc(Nc3nc4c(F)cccc4s3)sc2c1	11.7	1.0	2.8	38.2*	.	-14.2
N#CC(c1ccccc1)c1ccc2c(C(F)(F)F)cc(C(F)(F)F)nc2n1 (centres undefined)	-1.8	0.2	-4.3	1.72	-0.456	-7.9
CC(=O)NCC12CC3CC(C1)CC(C(=O)O)(C3)C2	-13.0	2.0	2.4	0.265	.	5.3
CN(C)c1ccc(/C=C/c2ccc3ccccc3[n+]2C)cc1	-3.3	0.1	-17.1	-1.01	.	-53.3
CCOc1ccc(NC(=O)CN(C)S(=O)(=O)c2cnc[nH]2)cc1	1.1	0.0	-0.2	.	1.18	32.1*
Cc1ccc(Sc2nc(-c3ccccc3)nnc2C(F)(F)F)cc1	2.9	-3.2	-2.4	0.71	.	-1.7
CCOC(=O)C1=C(O)/C(=C/c2cn(CC(=O)N3CCCC3)c3ccccc23)SC1=Nc1ccccc1	5.5	0.5	4.9	-0.943	0.52	-0.1
O=C(CCCSc1nc2ccccc2[nH]1)N1CCN(c2ccc([N+](=O)[O-])cc2)CC1	-7.4	-0.8	5.0	-1.24	-5.38*	-10.2
CC1=NN(c2ccc(C)cc2)C(=O)/C1=C\C=C\c1ccccc1	-5.8	-0.2	3.5	0.0243	0.547	51.7*
SMILES	PKD1 inh	DTT redox prof	p97 inhibitor	KCC2 mod	ROMK mod	MDM2 E3 inh
CN1/C(=C/C=C(C#N)C#N)C(C)(C)c2ccccc21	-1.8	-0.1	4.7	i	.	-2.5
O=c1[nH][nH]c2c(N=Cc3ccccc3O)ccc(F)c12	.	.	40.4*	-1.65	.	-8.7
N#C/C(=N\Nc1cccc(Cl)c1)C(=O)c1ccccc1	-5.7	-4.4	4.5	-2.45	-1.91	-13.9
Cc1ccc(NC(=O)CCC(=O)NNC(=O)COc2ccccc2)cc1C	3.8	0.0	-4.2	-1.2	1.09	-7.8
CCc1[nH]nc2c1C(c1ccc(Br)s1)C(C#N)=C(N)O2 (centres undefined)	-3.0	-4.2	0.6	-4.44*	-4.17*	-10.8
Cc1nc(NCCc2ccc(S(N)(=O)=O)cc2)c2c(C)c(C)sc2n1	-3.1	-1.3	-0.5	20.9*	1.04	-28.2
COc1ccccc1NC(=O)CSC1CC(=O)N(c2ccc3c(c2)OCO3)C1=O (centres undefined)	3.5	-0.4	-4.1	0.764	.	-7.8
O=C(COc1ccccc1)NC(=S)N1CCc2ccccc21	3.4	-0.6	-5.0	56.5*	1.06	-6.3
O=C(CSc1nc2ccccc2n1CCc1ccccc1)c1ccc(O)c(O)c1	-5.2	-0.5	9.4	7.84*	1.42	-3.9
O=C(O)CSc1nnc(COc2ccc([N+](=O)[O-])cc2)n1-c1ccccc1	-5.2	-0.9	2.3	0.38	0.662	-0.2
CSC(=S)N/N=C(\C)c1ccccc1	-5.4	0.3	8.7	143*	10.5*	22.9
O=C(CSc1nc(CCC2CCCC2)nc2ccccc12)NCc1ccc2c(c1)OCO2	-11.3	0.1	0.8	21.3*	1.02	11.8
COc1ccccc1NC(=O)Nc1ccc(F)c(F)c1	5.5	-0.8	0.0	0.0893	0.0448	-18.6
CCN(CC)S(=O)(=O)c1cccc(C(=O)Nc2nncs2)c1	-5.9	0.5	5.8	-0.307	0.805	0.3
c1cc2c(cc1Oc1nc(N3CCOCC3)nc(N3CCOCC3)n1)OCO2	9.9	0.6	-3.0	0.223	-0.554	-4.3
O=C(c1ccco1)N1CCN(S(=O)(=O)c2ccc(S(=O)(=O)NC3CC3)cc2)CC1	-6.9	3.6	4.5	-0.057	.	-24.6
CC1(C)CC(c2nc(-c3ccc(Cl)cc3)cs2)CCS1 (centres undefined)	-2.6	-8.6	18.3*	1.7	.	-9.3
Cc1ccc(C2CC(=O)C(C=NCCN3CCN(CC(=O)Nc4cc(C)cc(C)c4)CC3)=C(O)C2)cc1 (centres undefined)	2.4	0.3	0.9	-0.885	-0.334	3.4
CC(=O)N1CCN(C(=O)CC2OC(=O)c3ccccc32)CC1 (centres undefined)	-6.8	0.2	-4.5	-0.198	.	-34.8
CC(=O)n1cc([C@H]2C=C(C(=O)NCc3ccccc3)O[C@@H](OCc3ccc(CO)cc3)C2)c2ccccc21	-3.6	-1.1	0.5	-2.82*	.	.
COC(=O)c1ccc(C(C(=O)NCc2ccccc2)N(Cc2ccco2)C(=O)c2cnccn2)cc1 (centres undefined)	-13.5	-0.2	6.4	.	-0.111	-10.6
COc1ccc(Cn2c(O)c(C=Nc3ccc(OC)cc3)c3ccccc3c2=O)cc1	-5.9	0.5	6.4	1.21	.	-2.1
COC(=O)c1ccc(C(=O)NC(=S)Nc2nc3c(s2)CCCC3)cc1	1.3	0.2	3.4	25.1*	.	-15.6
O=C(NC(=S)NCCC1=CCCCC1)c1cncc(Br)c1	-3.1	0.0	-1.0	14.9*	.	-5.1
Brc1ccc(-c2cnc(-c3cccs3)o2)cc1	1.0	1.7	-3.0	-0.22	.	31.7*
